Results on 13 compounds are retold here after ChEMBL document CHEMBL1765051 (J Med Chem, 2011).

SMILES strings stand for the structures. In brackets after ≈: the same amount, converted by molar mass.

Assay [1] relates to Human immunodeficiency virus 1. Description: Ratio of EC50 for HIV1 3B harboring reverse transcriptase Y188L mutant to EC50 for wild type HIV1 3B. It is filed as functional.
In assay [2] the test system is Human immunodeficiency virus 1. Kind of assay: Antiviral activity against HIV1 3B harboring reverse transcriptase G190E mutant infected in human CEM cells assessed as inhibition of syncytia formation. The class given is functional, organism-based. Conditions: Human immunodeficiency virus 1, 3B, CCRF-CEM.
The subject of assay [3] is Human immunodeficiency virus 1. Description: Ratio of EC50 for HIV1 3B harboring reverse transcriptase L100I mutant to EC50 for wild type HIV1 3B. The class given is functional.
For assay [4], the system named is Human immunodeficiency virus 1. Description: Ratio of EC50 for HIV1 3B harboring reverse transcriptase N136A/Q/K mutant to EC50 for wild type HIV1 3B. The class given is functional.
Assay [5] relates to Human immunodeficiency virus 1. Kind of assay: Antiviral activity against HIV1 3B harboring reverse transcriptase N136A/Q/K mutant infected in human CEM cells assessed as inhibition of syncytia formation. The class given is functional, organism-based. To be noted: Human immunodeficiency virus 1, 3B, CCRF-CEM.
The subject of assay [6] is Human immunodeficiency virus 1. Kind of assay: Antiviral activity against wild type HIV1 3B infected in human CEM cells assessed as inhibition of syncytia formation. It is filed as functional, organism-based. Conditions: Human immunodeficiency virus 1, 3B, CCRF-CEM.
The test system of assay [7] is Human immunodeficiency virus 1. Description: Antiviral activity against HIV1 3B harboring reverse transcriptase E138D mutant infected in human CEM cells assessed as inhibition of syncytia formation. The class given is functional, organism-based. To be noted: Human immunodeficiency virus 1, 3B, CCRF-CEM.
For assay [8], the system named is Human immunodeficiency virus 1. Kind of assay: Ratio of EC50 for HIV1 3B harboring reverse transcriptase G190E mutant to EC50 for wild type HIV1 3B. It is filed as functional.
Assay [9] concerns the target Human immunodeficiency virus type 1 reverse transcriptase (Human immunodeficiency virus 1, UniProt Q72547, E138K). Kind of assay: Inhibition of HIV-1 reverse transcriptase E138K mutant-mediated polymerization reaction after 30 mins. In outline:
(§1)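 Recombinant mutant HIV-1 RT started reactions containing 50 mM Tris-HCl pH 7.8, 5 mM DTT, 300 mM glutathione, 0.5 mM EDTA, 150 mM KCl, 5 mM MgCl2, BSA, 0.06% Triton X-100, 2.8 μM [3H]dGTP, 0.1 mM poly(rC)/oligo(dG) and varying compound. Incubated 30 min at 37°C, stopped with yeast RNA/pyrophosphate/TCA, acid-insoluble radioactivity counted; IC50 = 50% polymerization inhibition; mean ± SD, ≥2 independent experiments.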

In assay [10] the test system is Human immunodeficiency virus 1. Kind of assay: Antiviral activity against HIV1 3B harboring reverse transcriptase V179N mutant infected in human CEM cells assessed as inhibition of syncytia formation. The class given is functional, organism-based. Conditions: Human immunodeficiency virus 1, 3B, CCRF-CEM.
The test system of assay [11] is Human immunodeficiency virus 2. Description: Antiviral activity against wild type HIV2 infected in human CEM cells assessed as inhibition of syncytia formation. The class given is functional, organism-based. Conditions: Human immunodeficiency virus 2, CCRF-CEM.
Assay [12] relates to Human immunodeficiency virus 1. Description: Antiviral activity against HIV1 3B harboring reverse transcriptase Y188H mutant infected in human CEM cells assessed as inhibition of syncytia formation. The class given is functional, organism-based. Conditions: Human immunodeficiency virus 1, 3B, CCRF-CEM.
Assay [13] deals with Human immunodeficiency virus 1. Kind of assay: Ratio of EC50 for HIV1 3B harboring reverse transcriptase K103N mutant to EC50 for wild type HIV1 3B. It is filed as functional.
For assay [14], the system named is Human immunodeficiency virus 1. Description: Antiviral activity against HIV1 3B harboring reverse transcriptase Y188L mutant infected in human CEM cells assessed as inhibition of syncytia formation. It is filed as functional, organism-based. To be noted: Human immunodeficiency virus 1, 3B, CCRF-CEM.
Assay [15] has as its system Human immunodeficiency virus 1. Kind of assay: Antiviral activity against HIV1 3B harboring reverse transcriptase K103N mutant infected in human CEM cells assessed as inhibition of syncytia formation. The class given is functional, organism-based. Conditions: Human immunodeficiency virus 1, 3B, CCRF-CEM.
Assay [16] deals with Human immunodeficiency virus 1. Kind of assay: Ratio of EC50 for HIV1 3B harboring reverse transcriptase Y181C mutant to EC50 for wild type HIV1 3B. It is filed as functional.
Assay [17] in a line: Inhibition of HIV-1 reverse transcriptase […] and E138K mutant-mediated polymerization reaction after 30 mins. More on the design: species or system Human immunodeficiency virus 1. In outline:
as §1

The test system of assay [18] is Human immunodeficiency virus 1. Description: Antiviral activity against HIV1 3B harboring reverse transcriptase L100I mutant infected in human CEM cells assessed as inhibition of syncytia formation. It is filed as functional, organism-based. Conditions: Human immunodeficiency virus 1, 3B, CCRF-CEM.
Assay [19] relates to Human immunodeficiency virus 1. Description: Antiviral activity against HIV1 3B harboring reverse transcriptase Y181C mutant infected in human CEM cells assessed as inhibition of syncytia formation. The class given is functional, organism-based. Conditions: Human immunodeficiency virus 1, 3B, CCRF-CEM.
The subject of assay [20] is Human immunodeficiency virus 1. Description: Antiviral activity against HIV1 3B harboring reverse transcriptase E138K mutant infected in human CEM cells assessed as inhibition of syncytia formation. The class given is functional, organism-based. To be noted: Human immunodeficiency virus 1, 3B, CCRF-CEM.
For assay [21], the system named is Human immunodeficiency virus 1. Description: Ratio of EC50 for HIV1 3B harboring reverse transcriptase V106A mutant to EC50 for wild type HIV1 3B. The class given is functional.
For assay [22], the system named is Human immunodeficiency virus 1. Description: Ratio of EC50 for HIV1 3B harboring reverse transcriptase Y188H mutant to EC50 for wild type HIV1 3B. It is filed as functional.
The test system of assay [23] is Human immunodeficiency virus 1. Kind of assay: Antiviral activity against HIV1 3B harboring reverse transcriptase Y181I mutant infected in human CEM cells assessed as inhibition of syncytia formation. To be noted: Human immunodeficiency virus 1, 3B, CCRF-CEM. It is filed as functional, organism-based.
The subject of assay [24] is Human immunodeficiency virus 1. Kind of assay: Antiviral activity against HIV1 3B harboring reverse transcriptase V106A mutant infected in human CEM cells assessed as inhibition of syncytia formation. The class given is functional, organism-based. To be noted: Human immunodeficiency virus 1, 3B, CCRF-CEM.
The target in assay [25] is Human immunodeficiency virus type 1 reverse transcriptase (Human immunodeficiency virus 1, UniProt Q72547, K101E). Description: Inhibition of HIV-1 reverse transcriptase K101E mutant-mediated polymerization reaction after 30 mins. In outline: as §1
For assay [26], the system named is Human immunodeficiency virus 1. Description: Ratio of EC50 for HIV1 3B harboring reverse transcriptase E138K mutant to EC50 for wild type HIV1 3B. It is filed as functional.
For assay [27], the system named is Human immunodeficiency virus 1. Kind of assay: Ratio of EC50 for HIV1 3B harboring reverse transcriptase Y181I mutant to EC50 for wild type HIV1 3B. The class given is functional.
The test system of assay [28] is Human immunodeficiency virus 1. Kind of assay: Antiviral activity against wild type HIV1 infected in human CEM cells assessed as inhibition of syncytia formation. The class given is functional, organism-based. Conditions: Human immunodeficiency virus 1, CCRF-CEM.
In assay [29] the target is Human immunodeficiency virus type 1 reverse transcriptase (Human immunodeficiency virus 1, UniProt Q72547). Kind of assay: Inhibition of wild type HIV-1 reverse transcriptase-mediated polymerization reaction after 30 mins.

As a reminder, the EC50 is the concentration needed to bring the measured effect to its halfway point. A word on the IC50: it is the concentration that gives 50% inhibition. `Cc1cn([C@@H]2O[C@H](CO[Si](C)(C)C(C)(C)C)[C@@]3(OS(=O)(=O)C=C3N)[C@H]2O[Si](C)(C)C(C)(C)C)c(=O)[nH]c1=O`: the “Ratio EC50” value in assay [1] was 30; in assay [3], 7; in assay [4], 30; in assay [8], 30; in assay [13], 7; in [16] it was 30. Besides, the “Ratio EC50” value in assay [21], in [22], in assay [26] and in assay [27] was 30 throughout. Further, the EC50 in assay [2] was over 10 µg/mL; in assay [5], over 50 µg/mL; in assay [6], 0.03 µg/mL (≈ 0.0509 µM); in [7] it was 0.01 µg/mL (≈ 0.017 µM); in assay [10], 0.22 µg/mL (≈ 0.373 µM); in assay [11], over 20 µM. Also, the EC50 in assay [12] is over 3.3 µg/mL; in assay [14] it was over 10 µg/mL; in [15] it was 0.23 µg/mL (≈ 0.39 µM); in [18], 0.07 µg/mL (≈ 0.119 µM); in assay [19] it was 2 µg/mL (≈ 3.39 µM); in assay [20] it was over 3 µg/mL. For the same compound, the figures for the EC50 in assay [23] and in assay [24] were over 10 µg/mL and 1.9 µg/mL (≈ 3.22 µM), respectively. For the same compound, the IC50 in assay [9] was over 170 µM; in assay [17], over 100 µg/mL; in assay [25] it was at least 170 µM.

As to `Cc1cn([C@@H]2O[C@H](CO[Si](C)(C)C(C)(C)C)[C@@]3(OS(=O)(=O)C=C3NC(=O)C(N)=O)[C@H]2O[Si](C)(C)C(C)(C)C)c(=O)n(C)c1=O`, the EC50 in assay [28] is 28 nM; in assay [11], over 7 µM.

In the case of `Cc1cn([C@@H]2O[C@H](CO[Si](C)(C)C(C)(C)C)[C@@]3(OS(=O)(=O)C=C3N)[C@H]2O[Si](C)(C)C(C)(C)C)c(=O)[nH]c1=S`, the EC50 in [28] was 170 nM; in assay [11], over 2 µM.

With `Cc1cn([C@@H]2O[C@H](CO[Si](C)(C)C(C)(C)C)[C@@]3(OC(=O)N=C3N)[C@H]2O[Si](C)(C)C(C)(C)C)c(=O)n(C)c1=O`, the EC50 in assay [28] is 5800 nM; in assay [11] it was over 35 µM.

As to `Cc1cn([C@@H]2O[C@H](CO[Si](C)(C)C(C)(C)C)[C@]3(C=CS(=O)(=O)O3)[C@H]2O[Si](C)(C)C(C)(C)C)c(=O)n(C)c1=O`, the EC50 was 150 nM in [28] and over 2 µM in assay [11]. In addition, 3300 nM corresponded to half-maximal inhibition in assay [29] (IC50).

`CC1=CN([C@@H]2O[C@H](CO[Si](C)(C)C(C)(C)C)[C@@]3(OS(=O)(=O)C=C3N)[C@H]2O[Si](C)(C)C(C)(C)C)C(=O)NC1`: the results for the EC50 in assay [28] and in assay [11] were 100 nM and over 10 µM, respectively.

For the compound `CC(C)(C)[Si](C)(C)OC[C@H]1O[C@@H](n2cnc3c(N)ncnc32)[C@H](O[Si](C)(C)C(C)(C)C)[C@]12OS(=O)(=O)C=C2N`, the EC50 in [28] was 50 nM; in assay [11] it was over 10 µM.

`Cn1cnc2c(ncn2[C@@H]2O[C@H](CO[Si](C)(C)C(C)(C)C)[C@@]3(OS(=O)(=O)C=C3N)[C@H]2O[Si](C)(C)C(C)(C)C)c1=O`: the EC50 in [28] is 60 nM; in assay [11], over 150 µM.

On to `CNC(=O)c1cnnn1[C@@H]1O[C@H](CO[Si](C)(C)C(C)(C)C)[C@@]2(OS(=O)(=O)C=C2N)[C@H]1O[Si](C)(C)C(C)(C)C`, for which the EC50 in [28] is 80 nM; in [11] it was over 7 µM.

Take `Cc1cn([C@@H]2O[C@H](CO[Si](C)(C)C(C)(C)C)[C@@]3(NS(=O)(=O)N=C3N)[C@H]2O[Si](C)(C)C(C)(C)C)c(=O)n(C)c1=O`: the EC50 in assay [28] was 5300 nM; in assay [11], over 7 µM.

`Cc1cn([C@@H]2O[C@H](CO[Si](C)(C)C(C)(C)C)[C@@]3(OS(=O)(=O)C=C3N)[C@H]2O[Si](C)(C)C(C)(C)C)c(=O)n(C)c1=O`: the “Ratio EC50” value was 30 in [1]; 7 in assay [3]; 30 in assay [4]; 30 in [8]; 7 in assay [13]; 30 in assay [16]. Also, the “Ratio EC50” value in assay [21], in assay [22], in assay [26] and in assay [27] was 30 each time. Further, the EC50 in assay [2] was over 10 µg/mL; in assay [28], 40 nM; in [5], over 50 µg/mL; in [6] it was 0.03 µg/mL (≈ 0.0497 µM); in assay [7] it was 0.01 µg/mL (≈ 0.0166 µM); in assay [10], 0.22 µg/mL (≈ 0.364 µM). Besides, the EC50 was over 250 µM in [11]; over 3.3 µg/mL in assay [12]; over 10 µg/mL in assay [14]; 0.23 µg/mL (≈ 0.381 µM) in assay [15]; 0.07 µg/mL (≈ 0.116 µM) in [18]; 2 µg/mL (≈ 3.31 µM) in assay [19]. The EC50 is over 3 µg/mL in assay [20], over 10 µg/mL in assay [23] and 1.9 µg/mL (≈ 3.15 µM) in [24]. Also, the IC50 in [9] was over 166 µM; in assay [17] it was over 100 µg/mL; in assay [25], over 166 µM; in assay [29], 2400 nM.

Turning to `CNC(=O)CCCCn1c(=O)c(C)cn([C@@H]2O[C@H](CO[Si](C)(C)C(C)(C)C)[C@@]3(OS(=O)(=O)C=C3N)[C@H]2O[Si](C)(C)C(C)(C)C)c1=O`, the EC50 in [11] is over 10 µM.

For `Nc1nc2c(ncn2[C@H]2CC[C@@H](COP(=O)(O)OP(=O)(O)OP(=O)(O)O)O2)c(=O)[nH]1` [DIDEOXY GUANOSINE TRIPHOSPHATE], the IC50 in assay [9] is 0.224 µM; in assay [17], 0.14 µg/mL; in assay [25], 0.244 µM; in assay [29], 224 nM.
